In ChEMBL document CHEMBL1145132, “N-hydroxy-3-phenyl-2-propenamides as novel inhibitors of human histone deacetylase with in vivo antitumor activity: discovery of (2E)-N-hydroxy-3-[4-[[(2-hydroxyethyl)[2-(1H-indol-3-yl)ethyl]amino]methyl]phenyl]-2-propenamide (NVP-LAQ824)” (J Med Chem, 2003):

Legend:
[1] = tested on: NCI-H1299; assay: Inhibitory activity against H1299 human lung carcinoma cell growth; format: functional, cell-based
[2] = tested on: HCT-116; assay: Inhibitory activity against HCT116 human colon cell growth; format: functional, cell-based
[3] = molecular target: Histone deacetylase; assay: Inhibitory activity against histone deacetylase (HDAC) enzyme obtained from H1299 human lung carcinoma cell lysates
[4] = tested on: Mus musculus; assay: Compound was tested for efficacy in athymic mice bearing HCT116 subcutaneous tumor xenografts at a dose of 10 mg/kg and change in the body weight of the mouse was evaluated; format: functional
How it was run: (§1)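 Female outbred athymic nu/nu mice, ≈10⁶ HCT116 cells injected sc in right axillary region under anesthesia; treatment began when tumors ≈100 mm³ (day 13 post-implant), groups of eight balanced on tumor volume. Compound given iv as lactate salt in 10% DMSO/D5W, qd 5×/week for 15 doses. Individual body weights recorded once weekly; % change from start reported.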

[5] = tested on: Mus musculus; assay: Ratio of the change in tumor volume of treated animals to the change in tumor volume of control animals at a dose of 10 mg/kg; format: functional
How it was run: (§2)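 HCT116 sc xenografts (≈10⁶ cells) in female athymic nude mice, eight per group, treated from ≈100 mm³ tumors with iv lactate salt in 10% DMSO/D5W qd 5×/week for 10 or 15 doses. Tumors measured weekly; % T/C = change in treated tumor volume over change in vehicle-control tumor volume; one-tailed Student's t-test.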

[6] = tested on: Mus musculus; assay: Compound was tested for maximum tolerated dose (MTD) that resulted in no deaths when administered intravenously for five days; format: functional
How it was run: (§3)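 Athymic mice, four per group, dosed iv once daily for five consecutive days, up to a maximum of 200 mg/kg/day. Compound given as the lactate salt in 10% DMSO in 5% dextrose/water (final DMSO 10%). MTD taken as the highest dose that caused no deaths.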

[7] = tested on: Mus musculus; assay: Compound was tested for efficacy in athymic mice bearing HCT116 subcutaneous tumor xenografts at a dose of 45 mg/kg and change in the body weight of the mouse was evaluated; format: functional
[8] = tested on: Mus musculus; assay: Ratio of the change in tumor volume of treated animals to the change in tumor volume of control animals at a dose of 45 mg/kg; format: functional; how it was run: as §2
[9] = tested on: Mus musculus; assay: Compound was tested for efficacy in athymic mice bearing HCT116 subcutaneous tumor xenografts at a dose of 75 mg/kg and change in the body weight of the mouse was evaluated; format: functional
[10] = tested on: Mus musculus; assay: Ratio of the change in tumor volume of treated animals to the change in tumor volume of control animals at a dose of 75 mg/kg; format: functional; how it was run: as §2
[11] = tested on: Mus musculus; assay: Compound was tested in vivo for efficacy in athymic mice bearing HCT116 subcutaneous tumor xenografts at a dose of 100 mg/kg and change in the body weight of the mouse was evaluated; format: functional; conditions: route intravenous; how it was run: as §1
[12] = tested on: Mus musculus; assay: Ratio of the change in tumor volume of treated animals to the change in tumor volume of control animals at a dose of 100 mg/kg; format: functional; how it was run: as §2
[13] = tested on: Mus musculus; assay: Ratio of the change in tumor volume of treated animals to the change in tumor volume of control animals at a dose of 50 mg/kg; format: functional; how it was run: as §2
[14] = tested on: Mus musculus; assay: Compound was tested in vivo for efficacy in athymic mice bearing HCT116 subcutaneous tumor xenografts at a dose of 25 mg/kg and change in the body weight of the mouse was evaluated; format: functional
[15] = tested on: Mus musculus; assay: Compound was tested in vivo for efficacy in athymic mice bearing HCT116 subcutaneous tumor xenografts at a dose of 50 mg/kg and change in the body weight of the mouse was evaluated; format: functional; conditions: route intravenous; how it was run: as §1
[16] = tested on: Mus musculus; assay: Ratio of the change in tumor volume of treated animals to the change in tumor volume of control animals at a dose of 25 mg/kg; format: functional; how it was run: as §2
[17] = tested on: Mus musculus; assay: Compound was tested in vivo for maximum tolerated dose (MTD) that resulted in no deaths when administered intravenously for five days; format: functional; how it was run: as §3
[18] = tested on: Mus musculus; assay: Compound was tested in vivo for efficacy in athymic mice bearing HCT116 subcutaneous tumor xenografts at a dose of 10 mg/kg and change in the body weight of the mouse was evaluated; format: functional; conditions: route intravenous; how it was run: as §1

Compound | IC50 [1] [nM] | IC50 [2] [nM] | IC50 [3] [nM] | also measured
O=C(/C=C/c1ccc(CN(CCc2c[nH]c3ccccc23)C2CCCCC2)cc1)NO | 40 | 17 | 20 | –
O=C(/C=C/c1ccc(CNCCCCc2c[nH]c3ccccc23)cc1)NO | 480 | 30 | 37 | –
O=C(/C=C/c1ccc(CN(CCOC(=O)NCc2ccoc2)CCc2c[nH]c3ccccc23)cc1)NO | 180 | 15 | 370 | –
O=C(/C=C/c1ccc(CN(CCCc2ccccc2)Cc2ccccn2)cc1)NO | 2740 | 740 | 278 | –
O=C(/C=C/c1ccc(CNCc2cc3ccccc3[nH]2)cc1)NO | 940 | 50 | 51 | –
O=C(/C=C/c1ccc(CN2CCc3c([nH]c4ccccc34)C2)cc1)NO | 2900 | 430 | 118 | –
O=C(/C=C/c1ccc(CNCCn2c3ccccc3c3ccccc32)cc1)NO | 100 | 10 | 66 | Body weight change [4]: -3.7%; T/C [5]: 85%; MTD [6]: 10 mg/kg
O=C(/C=C/c1ccc(CN(CCCc2ccccc2)Cc2cccnc2)cc1)NO | 1700 | 420 | 164 | –
O=C(/C=C/c1ccc(CNCCCc2ccccc2)cc1)NO | 800 | 50 | 150 | Body weight change [7]: -3.1%; T/C [8]: 86%; MTD [6]: 45 mg/kg
O=C(/C=C/c1ccc(CNCCc2ccc3c(c2)OCO3)cc1)NO | 500 | 50 | 30 | –
O=C(/C=C/c1ccc(CN(CCc2c[nH]c3ccccc23)C(CO)CO)cc1)NO | 2500 | 160 | 52 | –
Cn1cc(CCNCc2ccc(/C=C/C(=O)NO)cc2)c2ccccc21 | 170 | 10 | 23 | Body weight change [9]: -3.2%; MTD [6]: 75 mg/kg; T/C [10]: 15%
O=C(/C=C/c1ccc(CN[C@H](CO)Cc2c[nH]c3ccccc23)cc1)NO | 810 | 50 | 27 | –
O=C(/C=C/c1ccc(CNCCc2c[nH]c3ccccc23)cc1)NO | 400 | – | – | Body weight change [11]: -9.4%; T/C [12]: 17%; T/C [5]: 56%; T/C [13]: 13%; Body weight change [14]: -7%; Body weight change [15]: -7.3%; T/C [16]: 40%; MTD [17]: 100 mg/kg; Body weight change [18]: -10.2%
O=C(/C=C/c1ccc(CN(CCO)CCc2cnc3ccccc3c2)cc1)NO | 530 | 40 | 24 | T/C [13]: 78%; Body weight change [15]: 3.1%; MTD [17]: 50 mg/kg
Nc1ccccc1NC(=O)c1ccc(CNC(=O)OCc2ccccc2)cc1 | 6820 | 670 | > 10000 | –
O=C(/C=C/c1ccc(CN[C@@H](CO)Cc2c[nH]c3ccccc23)cc1)NO | 750 | 40 | 40 | –
O=C(/C=C/c1ccc(CN(CCc2c[nH]c3ccccc23)Cc2ccccc2)cc1)NO | 2060 | 120 | 85 | –
